Legend:
[1] = Peptide self-assembly by photoinduced cross-linking; type: physicochemical; conditions: peptide 36 µM, not cross-linked, boiled, denaturing gel, silver staining
How it was run: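 Peptides at 36 µM in PBSA, 1 h at 37 °C, then photo-cross-linked (PICUP) and heated 95 °C for 5 min. Non-cross-linked samples boiled for comparison. Separated on 10–20% Tris-Tricine gel; silver stained.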

Aβ(1–40) [2] = target: T1, Aβ(1–40) (Homo sapiens, UniProt P05067); test: Thioflavin T; type: biochemical; conditions: 28 µM Aβ, 2.8 µM peptide or protein, 37 °C, 1, 5, 24, 48 h
T1 sequence (P05067 672-711 limits assumed): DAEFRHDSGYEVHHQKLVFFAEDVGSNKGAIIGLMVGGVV
How it was run: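 Aβ(1–40) urea/glycine stock diluted into PBSA; 28 µM alone or with 2.8 µM peptide or mutant TTR, incubated at 37 °C. At 1, 5, 24 and 48 h, aliquots diluted 14-fold into 10 µM ThT in PBSA. Excitation 440 nm, emission 460–500 nm; intensity at 480 nm used. Three serial spectra averaged, ThT-in-PBSA background subtracted; some samples from two independent experiments.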

[3] = tested on: primary cortical neuronal cells; test: Aβ induced toxicity, MTS assay with primary neuronal cultures; type: cell-based, mice; conditions: for protection from Aβ toxicity at 10 µM peptide: 10 µM Aβ(1–42), MTS, Aβ alone ~35% cell viability
How it was run: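 Cortical neurons from E15.5 mouse embryos, matured in neurobasal medium. Aβ(1–42) at 1 mg/mL in PBS, diluted to 10 µM with or without test peptide or mutant TTR at varying doses. Added at 6 DIV alongside vehicle and controls. At 8 DIV, MTS reagent for 2–3 h, absorbance 490 nm. Significance versus vehicle and versus Aβ set at p < 0.05.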

[4] = Peptide self-association by light scattering; type: physicochemical; conditions: peptide alone 80 µM, 37 °C, after 1 h of incubation; data not shown
Aβ(1–40) [5] = target: T1, Aβ(1–40); test: Aβ aggregate growth kinetics by dynamic light scattering; type: biochemical; conditions: method not specified
How it was run: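 Aβ(1–40) relyophilized from 50% ACN and stored as a urea/glycine stock; thawed, sonicated 2 min and diluted into PBSA. 140 µM Aβ alone or with 14 µM peptide, 0.45 µm filtered into a cuvette held at 37 °C. 488 nm laser; intensity at 90° recorded over 10 h and normalized to total mass concentration; z-averaged hydrodynamic diameter from the autocorrelation function by cumulants.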

Row | Substance | bands in the absence of cross-linker [1] | effect on ThT fluorescence increase up to 48 h (Aβ(1–40) [2]) | protection from Aβ toxicity at 10 µM peptide [3] | light scattered above background (self-association) [4] | inhibition of Aβ toxicity (summary statement) ([3]; summary, concentration not given) | effect on Aβ aggregation (summary statement) (Aβ(1–40) [5])
1 | SKVVT^DPPRYTIAALLSPYSYSQ [LG3] | ~ 5 kDa | at most a minor inhibitory effect | no protective effect | did not scatter light above background |  | 
2 | SKV^DPPTIAALLSPYSYSQ (head to tail) [CG2] |  |  | no protective effect |  |  | 
3 | SKV^DPPTIAALLSPYSYSQ [LG2] |  |  |  |  | nor did they affect Aβ aggregation or inhibit Aβ toxicity | nor did they affect Aβ aggregation

— article PMC4797071 (ACS chemical neuroscience, 2015)
